AI-2 QS modul: Vibrio harveyi AI-2 quorum sensing modulators, primary screen, JMH597 strain, luminescence/OD600 ratio; Vibrio harveyi JMH597 AI-2 luminescence/OD600 ratio, 9 h; hits give low values; strain lacks LuxN and CqsS sensors; 0 = neutral-control median; activity change, % at 7.5 µM; actives 0.4% (n = 300,000); AID 2094, 2009; in the data active means activity change below about -75%, passing the limit was not always enough;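 further: luminescence divided by OD600 gain over 9 h not by final OD600 alone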
HIF act: HIF pathway transcriptional activators, primary screen, cell-based, U2OS HRE-luciferase, luminescence | U2OS HRE-luciferase reporter; normalized: DMSO 0%, desferrioxamine 100% | activation, % at 7.5 µM (by protocol) | actives 0.32% (n = 300,000);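 active means mean activation of at least 10% of the iron chelator positive control signal, with at least half of replicates also reaching 10%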
CR mimetic SO: reduction of superoxide in aged yeast, primary screen, HTS. AID 2690, 2010. actives 0.18% (n = 330,000). S. cerevisiae aged cells, superoxide DHE fluorescence; hits give low values. superoxide response (% of plate mean), % at 10 µM;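 active means superoxide response under a set limit, about three screen SD below normal, cut at about 65% in these data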;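 further: yeast aged for seven days with compound at 30 °C before DHE staining; 100% = average MFI of all compound-treated wells on the plate with controls excluded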
NRP1-CendR mod: modulators of CendR peptide binding to NRP-1, primary screen, biochemical, fluorescence polarization, uHTS. inhibition, % at 25 µM. FAM-RPARPAR peptide binding to NRP-1. actives 0.85% (n = 360,000);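 active means inhibition or corrected inhibition above about 18%, plus a signal ratio from 0.5 to 1.5, limit read from the data, passing the limit was not always enough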
V-ATPase pHluor: regulators of yeast V-ATPase proton pumping, primary screen, pHLuorin cytosolic pH fluorescence; S. cerevisiae; response, % at 10 µM; actives 0.37% (n = 350,000); in the data active means response mostly above about 7.3%, no sharp cut-off; inactive means mostly below about 5.4%; further: actives read high
T cruzi repl: inhibitors of intracellular T. cruzi growth, primary screen, luminescence, NIH3T3 host cells; T. cruzi beta-gal in NIH3T3, 90 h; inhibition, % (no concentration beside the values); actives 1.4% (n = 300,000); AID 1885, 2009;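 active means mean inhibition across valid replicates above about 55%, limit read from the data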;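 further: signal also drops with host cell toxicity which is not excluded here; 0% = plate median of DMSO wells and 100% = zero luminescence signal; higher percent means less beta-gal luminescence so fewer parasites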
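Incubation – ≥90 h infection period, 3 h prior cell attachment · System – NIH/3T3 fibroblasts plus reporter T. cruzi · Doses – compound pinned at 50 nL/well, DMSO · Read-out basis – percent inhibition of parasite-derived β-gal signal · Signal – luminescent β-galactosidase signal after 60 min lysis · Also added – 5000 T. cruzi trypomastigotes/well · Medium – Low-serum DMEM with 2% FBS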
CR mimetic CP: superoxide lowering in aged yeast cells, confirmation, cherry picked compounds | shares compounds with CR mimetic SO | S. cerevisiae aging, superoxide DHE fluorescence; hits give low values | superoxide response (% of plate), % at 10 µM | actives 1% (n = 850) | AID 434994, 2010;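 active means superoxide signal below 65% of the plate average of sample wells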;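 further: cells aged with compound for 7 days at 30 degrees C before staining; 100% equals mean DHE fluorescence of all compound wells on the plate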
DHE counter: DHE quenching or ROS scavenging interference in aged yeast, artefact control for yeast caloric restriction mimetic project, S. cerevisiae BY4741, flow cytometry | DHE fluorescence; hits give low values | shares compounds with CR mimetic SO | fluorescence response, % at 10 µM | 850 tested, under 10 active | AID 435000, 2010;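 active means fluorescence response below 15%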;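 further: percent of the mean fluorescence averaged over all compound wells on the plate; lower means stronger quenching of DHE signal or ROS scavenging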
Active calls of the source: *. Sampled rows, rich in hits. Any-hit rate of the full collection: about 3%.

Results for CN(C(=O)Nc1cccc(C(F)(F)F)c1)C1CCCCC1 ?
AI-2 QS modul: 12; HIF act: -1; CR mimetic SO: 54*; NRP1-CendR mod: 2; V-ATPase pHluor: -4; T cruzi repl: -2; CR mimetic CP: 91; DHE counter: 103

How did Cc1cccc(N2CC(C(=O)Nc3ccc(S(=O)(=O)N4CCOCC4)cc3)CC2=O)c1 (centres undefined) do in these assays?
AI-2 QS modul: 5; HIF act: 0; CR mimetic SO: 89; NRP1-CendR mod: -9; V-ATPase pHluor: -4; T cruzi repl: 2

What do the screens show for `CCCCCN(C(=O)CCC(=O)OCc1ccccc1Cl)c1c(N)n(CCCC)c(=O)[nH]c1=O`?
AI-2 QS modul: 45; HIF act: -1; CR mimetic SO: 60*; NRP1-CendR mod: 6; V-ATPase pHluor: 2; T cruzi repl: -1; CR mimetic CP: 105; DHE counter: 97

Results for O=C(Nc1cccc(F)c1)c1ccccc1-c1ccccc1 ?
AI-2 QS modul: 18; HIF act: 0; CR mimetic SO: 99; NRP1-CendR mod: -2; V-ATPase pHluor: -1; T cruzi repl: -3

What do the screens show for `O=C(NCc1ccccc1)c1cc(-c2ccco2)on1`?
AI-2 QS modul: -49; HIF act: 1; CR mimetic SO: 116; NRP1-CendR mod: 5; V-ATPase pHluor: 1; T cruzi repl: 0

Results for CN(C)c1cc[n+](CC(=O)Nc2c(Cl)cc(Cl)cc2Cl)cc1 ?
AI-2 QS modul: 30; HIF act: 0; CR mimetic SO: 102; NRP1-CendR mod: 8; V-ATPase pHluor: -2; T cruzi repl: -15

Results for NC(=O)c1ccc(NC(=O)COC(=O)c2ccccc2Nc2ccccc2)cc1 ?
AI-2 QS modul: 17; HIF act: 0; CR mimetic SO: 56*; NRP1-CendR mod: -4; V-ATPase pHluor: 22; T cruzi repl: 1; CR mimetic CP: 96; DHE counter: 98

Results for OC(COCC(F)(F)C(F)(F)C(F)(F)C(F)F)Cn1c2ccccc2c2ccccc21 (centres undefined) ?
AI-2 QS modul: 20; HIF act: 0; CR mimetic SO: 139; NRP1-CendR mod: 4; V-ATPase pHluor: 0; T cruzi repl: 59*; CR mimetic CP: 99; DHE counter: 105

How did Cc1cc(C)cc(NC(=O)C2CCN(S(=O)(=O)c3c(C)n[nH]c3C)CC2)c1 do in these assays?
AI-2 QS modul: 16; HIF act: 0; CR mimetic SO: 90; NRP1-CendR mod: 1; V-ATPase pHluor: 7; T cruzi repl: 1

How did O=C(COn1nnc2ccc(C(F)(F)F)cc21)Nc1nnc(-c2ccccc2)o1 do in these assays?
AI-2 QS modul: 19; HIF act: -1; CR mimetic SO: 60*; NRP1-CendR mod: -10; V-ATPase pHluor: 1; T cruzi repl: -20; CR mimetic CP: 98; DHE counter: 111

Results for CC(=O)N1CCC(C(=O)Nc2cc(C)cc(C)c2)CC1 ?
AI-2 QS modul: -4; HIF act: 0; CR mimetic SO: 61*; NRP1-CendR mod: -2; V-ATPase pHluor: 0; T cruzi repl: -9; CR mimetic CP: 103; DHE counter: 91

Results for C=CCN(CC=C)CC(O)Cn1c2ccccc2c2ccccc21 (centres undefined) ?
AI-2 QS modul: 20; CR mimetic SO: 97; NRP1-CendR mod: -4; V-ATPase pHluor: 0; T cruzi repl: 11; CR mimetic CP: 92; DHE counter: 98

Results for COc1cccc(-c2nnc(SCC(=O)Nc3ccc(OC)c(OC)c3)n2N)c1 ?
AI-2 QS modul: 16; HIF act: 0; CR mimetic SO: 104; NRP1-CendR mod: 2; V-ATPase pHluor: -2; T cruzi repl: -1; CR mimetic CP: 111; DHE counter: 99

How did CN(C)S(=O)(=O)c1ccc(NC(=O)CN2CCN(c3ccccn3)CC2)cc1 do in these assays?
AI-2 QS modul: -28; HIF act: -1; CR mimetic SO: 80; NRP1-CendR mod: 8; V-ATPase pHluor: -4; T cruzi repl: -6; CR mimetic CP: 107; DHE counter: 91

How did Cc1cc(Cl)ccc1C(O)c1ncc(-c2cccc(F)c2)[nH]1 (centres undefined) do in these assays?
NRP1-CendR mod: 16

What do the screens show for `O=C(CCNC(=O)c1ccc(Br)cc1)OCc1ccccc1Cl`?
AI-2 QS modul: 17; HIF act: 0; CR mimetic SO: 63*; NRP1-CendR mod: -14; V-ATPase pHluor: 4; T cruzi repl: -10; CR mimetic CP: 115; DHE counter: 115

How did O=C(O)c1cnc2ccccc2n1 do in these assays?
AI-2 QS modul: 12; HIF act: 1; CR mimetic SO: 64*; NRP1-CendR mod: 0; V-ATPase pHluor: 1; T cruzi repl: -1; CR mimetic CP: 71; DHE counter: 94

Results for CN(Cc1ccccn1)Cc1nc(Cc2ccccc2Cl)no1 ?
AI-2 QS modul: 6; HIF act: 0; CR mimetic SO: 94; NRP1-CendR mod: 0; T cruzi repl: -6

What do the screens show for `COn1c(-n2nc(C)cc2C)nc2ccccc2c1=O`?
AI-2 QS modul: 26; HIF act: 0; CR mimetic SO: 112; NRP1-CendR mod: -2; V-ATPase pHluor: 1; T cruzi repl: -24

What do the screens show for `c1ccc(-n2ncc3c(NCc4ccco4)ncnc32)cc1`?
AI-2 QS modul: 22; HIF act: 9.5*; CR mimetic SO: 87; NRP1-CendR mod: 2; V-ATPase pHluor: 0; T cruzi repl: -11; CR mimetic CP: 90; DHE counter: 90

What do the screens show for `COc1ccccc1N(CC(=O)Nc1cccc(C(F)(F)F)c1)S(C)(=O)=O`?
AI-2 QS modul: 4; HIF act: 0; CR mimetic SO: 114; NRP1-CendR mod: 6; V-ATPase pHluor: 1; T cruzi repl: 3

Results for Cc1cccc(CCNC(=O)c2cccc(NC3=NC4CS(=O)(=O)CC4S3)c2)c1 (centres undefined) ?
AI-2 QS modul: 19; HIF act: 0; CR mimetic SO: 95; NRP1-CendR mod: -6; V-ATPase pHluor: 0; T cruzi repl: -8

Results for CN(C)c1nc2c(c(=O)n(C)c(=O)n2C)n1CC(=O)c1cccs1 ?
AI-2 QS modul: 17; HIF act: 0; CR mimetic SO: 97; NRP1-CendR mod: -9; V-ATPase pHluor: -3; T cruzi repl: 0
